Assay results taken from PubChem BioAssay.
Results filed as inconclusive are left out.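 Rule for the calls, unless noted: active = inhibition over a set limit, the all-compound mean plus 3 SD, in both replicate runs; inconclusive = over that limit in just one replicate run; inactive = at or under that limit in both runs.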

Legend:
[1] = S. cerevisiae growth inhibition in permissive medium (OD615), pilot counter-assay for S. cerevisiae lifespan shortening project, permissive growth control (AID 705;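 active = growth inhibition above 25% in both replicates, a cutoff set 3 SD above the mean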); conditions: OD615, 24 h, at 10 µM, hits give high values
Procedure, shortened: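 System: S. cerevisiae with engineered DeaD lifespan system / Measured by: absorbance (optical density) at 615 nm / Read-out: reduction in yeast growth (OD615) / Times: 4 h cell pre-growth, 24 h exposure at 30 °C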

[2] = S. cerevisiae growth inhibition in restrictive medium, OD615, pilot screen, restrictive growth control, yeast lifespan reduction project (AID 706;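 active = growth inhibition above a set limit, 3 SD over mean compound inhibition, in both replicates, cut at about 43% in these data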;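 note: modified DeaD lifespan yeast strain shifted to restrictive glucose medium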); conditions: OD615, 48 h, at 10 µM, hits give high values
Procedure, shortened: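 System: Engineered S. cerevisiae DeaD strain | Buffer or medium: Glucose-based CSMM-D restrictive medium | Schedule: 4 h pre-incubation, 48 h exposure at 30 °C | Technique: Optical density at 615 nm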

[3] = doxorubicin toxicity protection in MRP-1 cells – H69AR cells, CellTiter-Glo, duplicate, MRP-1 activator project, pilot screen (AID 807;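 active = viability increase at or above a cutoff of the median across tested compounds plus 3 SD, cut at about 8.5% in these data, passing the limit was not always enough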;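 note: compound pretreatment 18-22 h then 72 h combined with doxorubicin; 0% = doxorubicin alone and 100% = vehicle without doxorubicin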); conditions: H69AR viability with doxorubicin, CellTiter-Glo luminescence; at 10 µM; hits give high values
[4] = viability of HCT116 without oncogenic beta-catenin – human colon tumor cells, pilot screen (AID 823;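 active = cell viability at or below a set limit in both duplicate runs, the limit being the all-compound median minus 4 SD, cut at about 23% in these data, passing the limit was not always enough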;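 note: 0% = wells killed by 20 µM Hyamine and 100% = untreated DMSO cell wells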); conditions: HCT116 beta-catenin knockout viability, CellTiter-Glo, 60 h; at 10 µM; hits give low values
[5] = viability of PTEN-null HCT116 cells – cell-based, HCT116 clonal line, CellTiter-Glo, pilot screen (AID 824;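 active = viability at or below 27.92% in each of two runs, the all-compound median minus 4 SD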;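 note: 0% = 20 µM Hyamine control and 100% = vehicle cell control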); conditions: HCT116 PTEN-deleted viability, 60 h, at 10 µM, hits give low values
[6] = RAM pathway blockade in budding yeast – dse1pr::URA3 reporter, 5-FOA selection, pilot screen (AID 869);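 note: 0% = DMSO wells with no growth and 100% = 10 µM 1-NA-PP1 with full growth; RAM network block rescues cells from 5-FOA so hits raise OD615 growth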; conditions: S. cerevisiae dse1pr::URA3 5-FOA growth, OD615, 2 d; at 10 µM; hits give high values; strain carries analog-sensitive mutant Cbk1 kinase
[7] = RAM signaling pathway blockade in yeast – S. cerevisiae, Pdr1DBD-CYC8 efflux-inhibited sensitized strain, primary screen (AID 1298;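 active = RAM network inhibition above 8.4% in each of two replicates, 3 SD over the compound average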;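 note: 0% = DMSO untreated cells without growth and 100% = 10 µM 1-NA-PP1 full growth; higher means more yeast growth rescued from 5-FOA killing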); conditions: S. cerevisiae cbk1-as DSE1-URA3 strain, 5-FOA growth OD615, 2 d; at 50 µM; hits give high values

CCOC(=O)C1=C(C)N=c2s/c(=C\C(=O)OC)c(=O)n2C1c1ccc(OC)cc1 (configuration not stated)
inactive: growth inhibition [1] -2.88% | growth inhibition [2] 11.6% | viability increase [3] -2.64% | viability [4] 100% | viability [5] 101% | inhibition [6] 1.73% | RAM network inhibition [7] 4.95%

CCOC(=O)c1c(/N=C/N(C)C)sc(C(=O)OC)c1C
inactive: growth inhibition [1] -5.39% | growth inhibition [2] 3.21% | viability increase [3] -4.56% | viability [4] 91.1% | viability [5] 89.6% | inhibition [6] 0.78% | RAM network inhibition [7] 1.45%

COc1cc(NC(=O)C2CCC(CNc3c(N4CCCCC4)c(=O)c3=O)CC2)cc(OC)c1 (configuration not stated)
inactive: growth inhibition [1] 0.52% | growth inhibition [2] -2.35% | viability increase [3] -0.71% | viability [4] 95.2% | viability [5] 95.9% | inhibition [6] 1.79% | RAM network inhibition [7] 5.55%

CCCc1nc(C)c(-c2ccc(OC)c(OC)c2)c(=O)[nH]1
inactive: growth inhibition [1] -17.9% | growth inhibition [2] -15.2% | viability increase [3] -0.18% | viability [4] 101% | viability [5] 95.3% | inhibition [6] 2.53% | RAM network inhibition [7] 0.84%

Cc1c(C(=O)Nc2ccncc2)sc2nc(-c3ccccc3)cn12
inactive: growth inhibition [1] 0.39% | growth inhibition [2] 9.21% | viability increase [3] 2.2% | viability [4] 89.2% | viability [5] 89.2% | inhibition [6] 0.99% | RAM network inhibition [7] -1.99%

Cc1ccc(-c2nc3ncccc3o2)cc1NC(=O)Cc1ccc(Cl)cc1
inactive: growth inhibition [1] -17.4% | growth inhibition [2] -10.8% | viability increase [3] -4.9% | viability [4] 81.8% | viability [5] 82.9% | inhibition [6] 2.07% | RAM network inhibition [7] 1.75%

Cc1cccc(NC(=O)c2cccnc2)c1
inactive: growth inhibition [1] -3.06% | growth inhibition [2] 4.14% | viability increase [3] 1.56% | viability [4] 97.2% | viability [5] 96.5% | inhibition [6] 0.405% | RAM network inhibition [7] 5.69%

CCOc1ccc(N2CC(C(=O)NCCC3=CCCCC3)CC2=O)cc1 (configuration not stated)
inactive: growth inhibition [1] -1.23% | growth inhibition [2] -18.5% | viability increase [3] 0.15% | viability [4] 99.6% | viability [5] 93.8% | inhibition [6] 0.36% | RAM network inhibition [7] 3.96%

C=C(C)c1cccc(C(C)(C)NC(=O)N2CCN(c3ccccn3)CC2)c1
inactive: growth inhibition [1] -11.1% | growth inhibition [2] 0.485% | viability increase [3] -0.48% | viability [4] 75.8% | viability [5] 89.6% | inhibition [6] 1.06% | RAM network inhibition [7] 1.43%

O=C1C2CCCN2C(c2ccccc2)N1c1ccc(F)cc1 (configuration not stated)
inactive: growth inhibition [1] -1.42% | growth inhibition [2] 3.23% | viability increase [3] -2.06% | viability [4] 96.9% | viability [5] 89.3% | inhibition [6] 2.05% | RAM network inhibition [7] 2.34%

CSc1ccccc1NC(=O)c1cnc2scc(C)n2c1=O
inactive: growth inhibition [1] -16.8% | growth inhibition [2] 3.44% | viability increase [3] -2.05% | viability [4] 87.1% | viability [5] 88.1% | inhibition [6] 0.665% | RAM network inhibition [7] 3.71%

CC1(C)C(c2ccc(Cl)cc2)=[N+]([O-])C2(CCCC/C2=N\O)N1O (configuration not stated)
inactive: growth inhibition [1] -15.4% | growth inhibition [2] -4.64% | viability increase [3] 1.21% | viability [4] 96.5% | viability [5] 94.2% | inhibition [6] 0.555% | RAM network inhibition [7] 6.93%

CCOc1ccccc1N(CC(=O)Nc1ccccc1C(=O)O)S(C)(=O)=O
inactive: growth inhibition [1] -15.5% | growth inhibition [2] -9.54% | viability increase [3] 0.9% | viability [4] 97.5% | viability [5] 85.1% | inhibition [6] 0.11% | RAM network inhibition [7] 5.86%

O=C(O)CC(Cn1cnnn1)c1ccccc1 (configuration not stated)
inactive: growth inhibition [1] 3.8% | growth inhibition [2] -2.96% | viability increase [3] -0.66% | viability [4] 103% | viability [5] 101% | inhibition [6] 1.12% | RAM network inhibition [7] 2.58%

O=C(NCc1ccco1)c1cnccn1
inactive: growth inhibition [1] 3.99% | growth inhibition [2] 5.22% | viability increase [3] -2.25% | viability [4] 98.7% | viability [5] 101% | inhibition [6] 2.81% | RAM network inhibition [7] -0.25%

CCOC(=O)Cn1c(C(C)=O)nc2ccccc21
inactive: growth inhibition [1] -18.1% | growth inhibition [2] -25.1% | viability increase [3] 0.94% | viability [4] 102% | viability [5] 94.8% | inhibition [6] 0.28% | RAM network inhibition [7] 0.32%

Cn1c(Cn2c(=O)sc3ccccc32)nnc1SCc1cccc(F)c1
inactive: growth inhibition [1] -7.92% | growth inhibition [2] 2.12% | viability increase [3] -0.5% | viability [4] 71.1% | viability [5] 69.7% | inhibition [6] 3.43% | RAM network inhibition [7] 7.87%

CC(C)NS(=O)(=O)c1ccc(CCC(=O)NCc2cccnc2)cc1
inactive: growth inhibition [1] 2.32% | growth inhibition [2] -6.38% | viability increase [3] -0.9% | viability [4] 88% | viability [5] 92.5% | inhibition [6] 1.33% | RAM network inhibition [7] 1.08%

O=C(Nc1nc2c(s1)CCCC2)c1ccc(Br)o1
inactive: growth inhibition [1] 6.52% | growth inhibition [2] -10.8% | viability increase [3] -4.11% | viability [4] 62.4% | viability [5] 64.6% | inhibition [6] 1.8% | RAM network inhibition [7] 4.86%

CCOC(=O)c1cnc2c(C)c(Cl)ccc2c1N1CCOCC1
inactive: growth inhibition [1] -1.27% | growth inhibition [2] -2.46% | viability increase [3] -6.05% | viability [4] 77% | viability [5] 81.3% | inhibition [6] 0.755% | RAM network inhibition [7] 3.29%

CCOC(=O)Cc1csc(NC(=O)COc2ccc(OC)cc2)n1
inactive: growth inhibition [1] -22.4% | growth inhibition [2] -8.99% | viability increase [3] -2.2% | viability [4] 97.2% | viability [5] 92.2% | inhibition [6] 1.89% | RAM network inhibition [7] 0.64%

COc1cc(C(=O)Nc2ccc(S(=O)(=O)Nc3onc(C)c3C)cc2)cc(OC)c1OC
inactive: growth inhibition [1] -5.13% | growth inhibition [2] -14.8% | viability increase [3] 0.55% | viability [4] 104% | viability [5] 105% | inhibition [6] 0.945% | RAM network inhibition [7] 4%

CCOc1ccc(NC2c3ccccc3C(=O)N2c2ccc(Cl)cn2)cc1 (configuration not stated)
inactive: growth inhibition [1] -14% | growth inhibition [2] -15.6% | viability increase [3] -1.1% | viability [4] 94.2% | viability [5] 94.6% | inhibition [6] 3.93% | RAM network inhibition [7] 3.42%

COc1ccc(OC)c(NC(=O)CNC(=O)Cn2ccc3ccccc3c2=O)c1
inactive: growth inhibition [1] -9.38% | growth inhibition [2] 10.5% | viability increase [3] -1.6% | viability [4] 104% | viability [5] 90.5% | inhibition [6] 3.29% | RAM network inhibition [7] -0.05%

COc1ccccc1N1CCN(C(=O)CN(c2ccccc2OC)S(=O)(=O)c2ccccc2)CC1
inactive: growth inhibition [1] -0.685% | growth inhibition [2] -7.83% | viability increase [3] -1.57% | viability [4] 87.5% | viability [5] 83.9% | inhibition [6] 0.845% | RAM network inhibition [7] 4.88%

CC(CCc1ccccc1)NC(=O)c1nnc(Cc2ccc(F)cc2)o1 (configuration not stated)
inactive: growth inhibition [1] -3.78% | growth inhibition [2] 7.46% | viability increase [3] 0% | viability [4] 95.2% | viability [5] 95.2% | inhibition [6] 0.95% | RAM network inhibition [7] 1.1%

Cc1occc1C(=O)NC(C)CCc1ccccc1 (configuration not stated)
inactive: growth inhibition [1] -7.82% | growth inhibition [2] 2.38% | viability increase [3] -0.95% | viability [4] 91.8% | viability [5] 94.1% | inhibition [6] 3.1% | RAM network inhibition [7] 0.62%

Cc1cc(C)c(S(=O)(=O)NCCCN2CCOCC2)cc1Br
inactive: growth inhibition [1] -7.38% | growth inhibition [2] -14.8% | viability increase [3] -2.34% | viability [4] 91.8% | viability [5] 90.9% | inhibition [6] 0.75% | RAM network inhibition [7] 0.92%

O=C(Nc1ccc(Br)cc1F)C1CCN(c2nnc(-n3cccc3)s2)CC1
inactive: growth inhibition [1] 2.32% | growth inhibition [2] -4.69% | viability increase [3] 0.53% | viability [4] 97.8% | viability [5] 99.8% | inhibition [6] 3.21% | RAM network inhibition [7] 0.36%

Cc1cc(Nc2cc(F)ccc2C)n2nc(C)nc2n1
inactive: growth inhibition [1] -12.4% | growth inhibition [2] -7.35% | viability increase [3] -2.3% | viability [4] 105% | viability [5] 95% | inhibition [6] 1.03% | RAM network inhibition [7] 6.29%

CCCn1c(-c2ccc(OC)cc2)nc2ccccc21
inactive: growth inhibition [1] -16.6% | growth inhibition [2] -12.9% | viability increase [3] -0.51% | viability [4] 74.4% | viability [5] 71.9% | inhibition [6] 2.18% | RAM network inhibition [7] 7.97%

CCOc1ccc(N(C(C)C(=O)Nc2ccc(OC)cc2)S(C)(=O)=O)cc1 (configuration not stated)
inactive: growth inhibition [1] -10.2% | growth inhibition [2] -1.65% | viability increase [3] 0.78% | viability [4] 103% | viability [5] 90.2% | inhibition [6] 1% | RAM network inhibition [7] 3.17%

CCCC(=O)OCCNC(=O)c1cc2ccccc2oc1=O
inactive: growth inhibition [1] -4.39% | growth inhibition [2] 2.19% | viability increase [3] -0.74% | viability [4] 102% | viability [5] 90.2% | inhibition [6] 0.64% | RAM network inhibition [7] 2.41%

CC1Cc2nc(SCC(=O)N3CCCC3)n(C)c(=O)c2S1 (configuration not stated)
inactive: growth inhibition [1] -3.58% | growth inhibition [2] -13.8% | viability increase [3] -3.27% | viability [4] 98.2% | viability [5] 87.9% | inhibition [6] 1.17% | RAM network inhibition [7] 5.83%

Cn1c(NC(=O)c2ccccc2C(F)(F)F)cc(=O)n(C)c1=O
inactive: growth inhibition [1] -16.9% | growth inhibition [2] -8.93% | viability increase [3] -2.06% | viability [4] 95.3% | viability [5] 90.7% | inhibition [6] 0.785% | RAM network inhibition [7] -1.32%

COC(=O)C1=C(C)N=c2s/c(=C3\C(=O)Nc4ccccc43)c(=O)n2C1c1ccccc1 (configuration not stated)
inactive: growth inhibition [1] -2% | growth inhibition [2] -1.65% | viability increase [3] -4.83% | viability [4] 92.3% | viability [5] 91.6% | inhibition [6] 1.77% | RAM network inhibition [7] 3.17%
